Laboratory results taken from ChEMBL document CHEMBL1142683, “Multivariate design, synthesis, and biological evaluation of peptide inhibitors of FimC/FimH protein-protein interactions in uropathogenic Escherichia coli” (J Med Chem, 2005).

Experiments:
Escherichia coli [1] = assay: Inhibition of FimC/FimH pilus assembly complex formation in Escherichia coli at 10 uM
Outline: (§1)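 Competitive ELISA: FimC chaperone coated overnight at 4 °C in PBS pH 7.4, blocked with 3% BSA-PBS 1 h RT. Peptide in DMSO (0.5, 2.5 or 10 nmol; 10, 50, 200 µM) plus FimH (1 pmol, in 3 M urea/MES pH 6.8) 45 min RT. Bound FimH detected with mouse anti-FimH, then alkaline phosphatase anti-mouse IgG, p-nitrophenyl phosphate 1 h dark; A405. DMSO positive control. % inhibition, mean of four replicates.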

Escherichia coli [2] = assay: Inhibition of FimC/FimH pilus assembly complex formation in Escherichia coli at 50 uM; outline: as §1
Escherichia coli [3] = assay: Inhibition of FimC/FimH pilus assembly complex formation in Escherichia coli at 200 uM; outline: as §1

Substance | inhibition (Escherichia coli [1]) [%] | inhibition (Escherichia coli [2]) [%] | inhibition (Escherichia coli [3]) [%]
H-ADFFFHSIS-OH | 2 | 16 | 26
H-AFSKSDFIS-OH | -5 | -9 | -6
H-AGGTGTFIS-OH | -3 | -1 | -2
H-AKGDLLLIS-OH | 3 | 13 | 14
H-ATSFGHWIS-OH | 12 | 9 | 0
H-AVLASAWIS-OH | 0 | 8 | 18
H-DSTITIRGY-OH | -1 | 14 | 28
H-GGTVHFKGG-OH | -3 | 1 | 3
H-KDLASTLIS-OH | 16 | 11 | 3
H-KFGDLASIS-OH | 4 | 1 | 7
H-KGFQLDLIS-OH | -7 | 9 | 8
H-KKLKLHFIS-OH | 8 | 22 | 39
H-KVSFGLFIS-OH | 20 | 17 | 29
H-LDSTLAFIS-OH | 10 | 25 | 37
H-LGSAFLFIS-OH | 19 | 29 | 40
H-LTFDGTWIS-OH | 0 | 7 | 10

Substance | inhibition (Escherichia coli [1]) [%] | inhibition (Escherichia coli [2]) [%] | inhibition (Escherichia coli [3]) [%]
H-LVGKSHLIS-OH | 1 | 0 | 5
H-NDLKGLFIS-OH | 10 | 12 | 14
H-NFFAGHFIS-OH | -1 | 0 | 1
H-NGFKFTWIS-OH | 2 | -3 | 2
H-NGLQGASIS-OH | 10 | 19 | 24
H-NGSDSHFIS-OH | 3 | 19 | 12
H-NKGTSDWIS-OH | 3 | 8 | 10
H-NTGALDSIS-OH | 2 | 11 | 15
H-NTGQFAFIS-OH | 17 | 7 | 4
H-NTLQLAIIS-OH | 7 | 23 | 40
H-NTLQLALIS-OH | 18 | 32 | 50
H-NVSTLHLIS-OH | 18 | 30 | 44
H-TDGQLLWIS-OH | -8 | 1 | 4
H-TGGAGALIS-OH | – | 17 | 3
H-TTFTSLSIS-OH | 19 | 35 | 48
H-TVLDFDFIS-OH | 3 | 6 | 5
